≈ marks a conversion by molar mass, not a printed value.
Key:
HT-29 = assay: Cytotoxicity against human HT-29 cells; format: functional; settings: read-out: ED50 (the source's name)
Summary of the method: (§1)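 Cultured human tumour lines (A-549 lung carcinoma, MCF-7 breast carcinoma, HT-29 colon adenocarcinoma) were tested at the Purdue Cell Culture Laboratory by standard protocols, with adriamycin as positive control.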

A549 = assay: Cytotoxicity against human A549 cells; format: functional; settings: for EC50: Homo sapiens, A549, read-out: ED50 (the source's name); summary of the method: as §1
MCF7 = assay: Cytotoxicity against human MCF7 cells; format: functional; settings: read-out: ED50 (the source's name); summary of the method: as §1
[1] = Toxicity in brine shrimp; format: organism-based; settings: artemia, in vivo

CCCCCCCCCCCC/C=C\CC[C@@H](OC(C)=O)[C@@H](CC[C@H](OC(C)=O)[C@@H]1CC[C@@H](CCCCCCCC2=CC(C)OC2=O)O1)OC(C)=O (stereo not given in full)
EC50 (HT-29): 0.0667 µg/mL (≈ 0.091 µM)
EC50 (A549): 0.359 µg/mL (≈ 0.49 µM)
EC50 (MCF7): 24.9 µg/mL (≈ 33.9 µM)

CCCCCCCCCCCCCCC(O)C(O)CC[C@H](O)[C@H]1CC[C@H](CCCCC[C@@H](O)CC2=C[C@H](C)OC2=O)O1 (stereo not given in full) [GIGANTETRONENIN]
LC50 [1]: 9.4 µg/mL (≈ 15.7 µM)
EC50 (A549): 0.00471 µg/mL (≈ 0.00789 µM)

CCCCCCCCCCCC[C@@H](OC(C)=O)[C@H]1CC[C@H]([C@@H](CCCCCC[C@H](CCCCC[C@H](CC2=C[C@H](C)OC2=O)OC(C)=O)OC(C)=O)OC(C)=O)O1
EC50 (HT-29): 14.9 µg/mL (≈ 18.7 µM)
EC50 (A549): 0.17 µg/mL (≈ 0.214 µM)
EC50 (MCF7): 90.4 µg/mL (≈ 114 µM)

COc1cccc2c1C(=O)c1c(O)c3c(c(O)c1C2=O)C[C@@](O)(C(=O)CO)C[C@@H]3O[C@H]1C[C@H](N)[C@H](O)[C@H](C)O1 [DOXORUBICIN]
EC50 (HT-29): 0.00483 µg/mL (≈ 0.00889 µM)
LC50 [1]: 8 µg/mL (≈ 14.7 µM)
ED50 (A549): 2.37 ×10⁻⁴ ug/ml
EC50 (MCF7): 0.0108 µg/mL (≈ 0.0199 µM)

CCCCCCCCCCCC/C=C\CC[C@@H](OC(C)=O)[C@@H](CC[C@H](OC(C)=O)[C@@H]1CC[C@@H](CCCCCC(CC2=CC(C)OC2=O)OC(C)=O)O1)OC(C)=O (stereo not given in full)
EC50 (HT-29): 1.6 µg/mL (≈ 2.02 µM)
EC50 (A549): 0.96 µg/mL (≈ 1.21 µM)
EC50 (MCF7): 5.97 µg/mL (≈ 7.55 µM)

CCCCCCCCCCCC[C@H](O)[C@@H]1CC[C@@H]([C@@H](O)CCCCCCC(O)CCCCC[C@@H](O)CC2=C[C@H](C)OC2=O)O1 (stereo not given in full) [ANNOMONTACIN]
LC50 [1]: 12.5 µg/mL (≈ 20 µM)

CCCCCCCCCCCC/C=C\CC[C@@H](O)[C@H](O)CC[C@H](O)[C@@H]1CC[C@@H](CCCCCCCC2=C[C@H](C)OC2=O)O1 [GIGANTRIONENIN]
EC50 (HT-29): 0.00292 µg/mL (≈ 0.00481 µM)
LC50 [1]: 13.9 µg/mL (≈ 22.9 µM)
EC50 (A549): 0.00394 µg/mL (≈ 0.00649 µM)
EC50 (MCF7): 8.06 µg/mL (≈ 13.3 µM)
